Data taken from the array DNA melting data of Ke et al. (doi:10.1101/2024.01.08.574731).

Legend:
[1] = melting temperature; fluorescence melt of hairpins on a sequencing array, two-state fit, raised by 9.35 °C to match UV melts; conditions: sodium 0.088 M
Procedure, shortened: (§1)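 With Cy3 and quencher oligos annealed, library hairpins on a sequenced MiSeq flow cell were imaged for Cy3 fluorescence in 50 mM Na-HEPES pH 8.0, 25 mM NaCl, in 2.5 °C steps up to 60 °C. Melting temperature and folding enthalpy were derived from bootstrapped two-state fits of signals normalised to pre-quench Cy3 and to control constructs. Four replicates were combined by inverse variance, with fitted temperatures raised by 9.35 °C to match UV melts.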

[2] = folding enthalpy; higher = less favourable; fluorescence melt of hairpins on a sequencing array, two-state fit; conditions: sodium 0.088 M
Procedure, shortened: as §1

Which results are given for GGCTCAGCGAAAGCTGCC (((..(((....))))))?
Tm [1]: 44.2 °C; folding enthalpy [2]: -12.3 kcal/mol

Which Tm [1] does the source give for GGCTCCACGAAAGTGGCC (((..(((....)))))) here?
The Tm was 37.6 °C.

And the folding enthalpy [2]?
The folding enthalpy was -11.8 kcal/mol.

Which Tm [1] does the source give for GGCTCCGAAAGGAAGCC ((((((....))).))) here?
The Tm was 64.1 °C.

What about the folding enthalpy [2] of the same sequence?
Its folding enthalpy is -37.7 kcal/mol.

Which Tm [1] does the source give for GGCTCCGAAAGGATGCC ((((((....))).))) here?
Its Tm is 62.6 °C.

What about the folding enthalpy [2] of the same sequence?
The folding enthalpy was -31 kcal/mol.

Which Tm [1] does the source give for GGCTCGACGAAAGTCGCC (((..(((....)))))) here?
The Tm was 35.1 °C.

And the folding enthalpy [2]?
Its folding enthalpy is -8 kcal/mol.

For GGCTCGGGAAACCGGGCC (((.(((....))).))), which Tm [1] is on record?
The Tm was 66 °C.

What about the folding enthalpy [2] of the same sequence?
The folding enthalpy was -38.4 kcal/mol.

Which Tm [1] does the source give for GGCTCGGGAAACCGGGTC (.(.(((....))).).) here?
The Tm was 46.9 °C.

And the folding enthalpy [2]?
The folding enthalpy was -28.2 kcal/mol.

What does the source list for GGCTCTCGAAAGAGTGCC (((.(((....))).)))?
Tm [1]: 58.1 °C; folding enthalpy [2]: -49.1 kcal/mol

With GGCTCTGAAAAGAGCC ((((((....)))))) as the sequence, how does the Tm [1] read?
The Tm was 68.9 °C.

What about the folding enthalpy [2] of the same sequence?
The folding enthalpy was -38.3 kcal/mol.

What does the source list for GGCTCTGGAAACAGGGCC (((.(((....))).)))?
Tm [1]: 58.1 °C; folding enthalpy [2]: -27.7 kcal/mol

With GGCTGAGGAAACTCAGTC (.(((((....))))).) as the sequence, how does the Tm [1] read?
The Tm was 51.3 °C.

And the folding enthalpy [2]?
Its folding enthalpy is -41.6 kcal/mol.

For GGCTGAGGAAACTCGGCC (((.(((....))).))), which Tm [1] is on record?
The Tm was 58.3 °C.

What about the folding enthalpy [2] of the same sequence?
The folding enthalpy was -46.7 kcal/mol.

Which results are given for GGCTGAGGAAACTTAGCC ((((.((....)).))))?
Tm [1]: 50.2 °C; folding enthalpy [2]: -36.3 kcal/mol

What does the source list for GGCTGAGGAAACTTGGCC (((..((....))..)))?
Tm [1]: 43.8 °C; folding enthalpy [2]: -30.8 kcal/mol

For GGCTGCGAAAGCACAGCC ((((((....)))..))), which Tm [1] is on record?
The Tm was 57.8 °C.

And the folding enthalpy [2]?
The folding enthalpy was -25.6 kcal/mol.

What does the source list for GGCTGCGAAAGCACGGCC ((((((....)))..)))?
Tm [1]: 53.5 °C; folding enthalpy [2]: -23.4 kcal/mol

With GGCTGCGAAAGCACTGCC ((((((....)))..))) as the sequence, how does the Tm [1] read?
Its Tm is 50.9 °C.

What about the folding enthalpy [2] of the same sequence?
Its folding enthalpy is -20.5 kcal/mol.

Which results are given for GGCTGCGAAAGCAGGGCC ((((((....)))..)))?
Tm [1]: 53.1 °C; folding enthalpy [2]: -13 kcal/mol

What does the source list for GGCTGCGAAAGCATCGCC ((((((....)))..)))?
Tm [1]: 48.5 °C; folding enthalpy [2]: -21.8 kcal/mol

For GGCTGGACGAAAGTCGCC (((..(((....)))))), which Tm [1] is on record?
The Tm was 52.5 °C.

And the folding enthalpy [2]?
The folding enthalpy was -20.2 kcal/mol.

What does the source list for GGCTGGGGAAACCCGGCC (((.(((....))).)))?
Tm [1]: 66.6 °C; folding enthalpy [2]: -39.7 kcal/mol

With GGCTGGGGAAACTCGGCC (((.(.(....).).))) as the sequence, how does the Tm [1] read?
The Tm was 49.4 °C.

And the folding enthalpy [2]?
The folding enthalpy was -36.5 kcal/mol.

Which results are given for GGCTTACCGAAAGGTGCC (((..(((....))))))?
Tm [1]: 50.2 °C; folding enthalpy [2]: -23.1 kcal/mol

Which results are given for GGCTTAGGAAACTAAACC ((.((((....)))).))?
Tm [1]: 31.8 °C; folding enthalpy [2]: -15.7 kcal/mol

For GGCTTAGGAAACTAAGTC (.(((((....))))).), which Tm [1] is on record?
Its Tm is 44.4 °C.

What about the folding enthalpy [2] of the same sequence?
The folding enthalpy was -32.5 kcal/mol.

Which Tm [1] does the source give for GGCTTAGGAAACTGAGCC ((((.((....)).)))) here?
Its Tm is 50.4 °C.

And the folding enthalpy [2]?
Its folding enthalpy is -44.6 kcal/mol.

With GGCTTCCGAAAGGAGCC (((.(((....)))))) as the sequence, how does the Tm [1] read?
Its Tm is 60 °C.

And the folding enthalpy [2]?
The folding enthalpy was -37.1 kcal/mol.

What does the source list for GGCTTCGAAAGAACAGCC ((((((....)))..)))?
Tm [1]: 43.1 °C; folding enthalpy [2]: -29.7 kcal/mol

For GGCTTCGAAAGAAGAGCC ((((((....)))..))), which Tm [1] is on record?
The Tm was 45.3 °C.

And the folding enthalpy [2]?
The folding enthalpy was -21.8 kcal/mol.

For GGCTTCGAAAGAAGTGCC ((((((....)))..))), which Tm [1] is on record?
The Tm was 42.6 °C.

And the folding enthalpy [2]?
The folding enthalpy was -16.1 kcal/mol.

What does the source list for GGCTTCGCGAAAGCGGCC (((..(((....))))))?
Tm [1]: 48.8 °C; folding enthalpy [2]: -16.4 kcal/mol

What does the source list for GGCTTCGGAAACGAAACC ((.((((....)))).))?
Tm [1]: 44.8 °C; folding enthalpy [2]: -25.4 kcal/mol

Which results are given for GGCTTCGGAAACGGAGTC (.((.((....)).)).)?
Tm [1]: 39.9 °C; folding enthalpy [2]: -24.1 kcal/mol

With GGCTTCTCGAAAGAGGCC (((..(((....)))))) as the sequence, how does the Tm [1] read?
Its Tm is 47.1 °C.

What about the folding enthalpy [2] of the same sequence?
Its folding enthalpy is -24.4 kcal/mol.

For GGCTTGAAAAAGCC (((((....))))), which Tm [1] is on record?
Its Tm is 59.6 °C.

What about the folding enthalpy [2] of the same sequence?
Its folding enthalpy is -31.3 kcal/mol.

Which results are given for GGCTTGCCGAAAGGCGCC (((..(((....))))))?
Tm [1]: 55.8 °C; folding enthalpy [2]: -14 kcal/mol

For GGCTTTGGAAACAAAACC ((.((((....)))).)), which Tm [1] is on record?
Its Tm is 36.8 °C.

What about the folding enthalpy [2] of the same sequence?
The folding enthalpy was -27.3 kcal/mol.

Which results are given for GGCTTTTCGAAAGAAGCC (((..(((....))))))?
Tm [1]: 45.6 °C; folding enthalpy [2]: -33.7 kcal/mol

Which results are given for GGGAACGAAAGTTGCCCC ((((((....)))..)))?
Tm [1]: 68.7 °C; folding enthalpy [2]: -10.7 kcal/mol

For GGGAACGAAAGTTTTCCC ((((((....)))..))), which Tm [1] is on record?
Its Tm is 35.5 °C.

What about the folding enthalpy [2] of the same sequence?
Its folding enthalpy is -19.1 kcal/mol.

What does the source list for GGGAACGGAAACGCTCCC ((((.((....)).))))?
Tm [1]: 52.1 °C; folding enthalpy [2]: -36.6 kcal/mol

What does the source list for GGGAACGGAAACGTTTCC ((.((((....)))).))?
Tm [1]: 53.7 °C; folding enthalpy [2]: -35.2 kcal/mol

What does the source list for GGGAATCGAAAGATGCCC (((.(((....))).)))?
Tm [1]: 54.6 °C; folding enthalpy [2]: -44.3 kcal/mol

With GGGACAGCGAAAGCTCCC (((..(((....)))))) as the sequence, how does the Tm [1] read?
Its Tm is 46.1 °C.

What about the folding enthalpy [2] of the same sequence?
The folding enthalpy was -19 kcal/mol.

With GGGACAGGAAACTGCCCC (((.(((....))).))) as the sequence, how does the Tm [1] read?
The Tm was 50.8 °C.

And the folding enthalpy [2]?
The folding enthalpy was -35.2 kcal/mol.
